In PMC6606825 (Journal of Ginseng Research, 2018):

Assay: Pharmacokinetics of CK and its metabolite 20
Assay type: in vivo, healthy Chinese volunteers
Method in brief: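 Healthy adults given one oral tablet dose fasting (overnight, or 10 h in a crossover food-effect arm); 30 subjects from the 100/200/400 mg groups were pooled with 24 from 200 mg fasting periods. Plasma was stored at −70°C, extracted with MTBE plus internal standards and assayed by LC-MS/MS. Cmax was observed and AUClast calculated by linear trapezoid, each divided by dose. The metabolite/parent ratio was also calculated. Genotyping used Sequenom MassARRAY, and log-transformed values were compared by one-way ANOVA.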

[1] = ABCC4 rs2274406 TT (first line), mean (SD)
[2] = ABCC4 rs2274406 TT (third line), mean (SD)
[3] = ABCG2 rs2054576 AA (first line), mean (SD)
[4] = ABCG2 rs2054576 AA (third line), mean (SD)

CC(C)=CCC[C@](C)(O)[C@H]1CC[C@]2(C)[C@@H]1[C@H](O)C[C@@H]1[C@@]3(C)CC[C@H](O)C(C)(C)[C@@H]3CC[C@]12C [20(S)-PPD, 20(S)-protopanaxadiol]
Ratio 20(S)-PPD/CK AUClast/D (ABCC4 rs1151471 TT, mean (SD)): 2.12 (2.57) % | Ratio 20(S)-PPD/CK Cmax/D (ABCC4 rs1151471 TT, mean (SD)): 0.52 (0.50) % | 20(S)-PPD AUClast/D (ABCC4 rs1189437 GG, n = 1): 3.78 (−) | 20(S)-PPD Cmax/D (ABCC4 rs1189437 GG, n = 1): 0.11 (−) | Ratio 20(S)-PPD/CK AUClast/D (ABCC4 rs1189437 GG, n = 1): 31.18 (−) % | Ratio 20(S)-PPD/CK Cmax/D (ABCC4 rs1189437 GG, n = 1): 6.05 (−) % | 20(S)-PPD AUClast/D (ABCC4 rs1189437 GT, mean (SD)): 1.25 (0.80) | 20(S)-PPD Cmax/D (ABCC4 rs1189437 GT, mean (SD)): 0.05 (0.03) | Ratio 20(S)-PPD/CK AUClast/D (ABCC4 rs1189437 GT, mean (SD)): 7.87 (7.32) % | Ratio 20(S)-PPD/CK Cmax/D (ABCC4 rs1189437 GT, mean (SD)): 2.35 (2.55) % | 20(S)-PPD AUClast/D (ABCC4 rs1189437 TT, mean (SD)): 0.54 (0.49) | 20(S)-PPD Cmax/D (ABCC4 rs1189437 TT, mean (SD)): 0.02 (0.02) | Ratio 20(S)-PPD/CK AUClast/D (ABCC4 rs1189437 TT, mean (SD)): 2.03 (2.50) % | Ratio 20(S)-PPD/CK Cmax/D (ABCC4 rs1189437 TT, mean (SD)): 0.50 (0.49) % | 20(S)-PPD AUClast/D (ABCC4 rs1751034 TC, mean (SD)): 1.51 (1.01) | 20(S)-PPD Cmax/D (ABCC4 rs1751034 TC, mean (SD)): 0.05 (0.04) | Ratio 20(S)-PPD/CK Cmax/D (ABCC4 rs1751034 TC, mean (SD)): 2.88 (2.68) % | 20(S)-PPD AUClast/D (ABCC4 rs1751034 TT, mean (SD)): 0.59 (0.51) | 20(S)-PPD Cmax/D (ABCC4 rs1751034 TT, mean (SD)): 0.02 (0.02) | Ratio 20(S)-PPD/CK AUClast/D (ABCC4 rs1751034 TT, mean (SD)): 2.17 (2.45) % | Ratio 20(S)-PPD/CK Cmax/D (ABCC4 rs1751034 TT, mean (SD)): 0.55 (0.50) % | 20(S)-PPD AUClast/D (ABCC4 rs2274406 CT, mean (SD)): 0.77 (0.73) | 20(S)-PPD Cmax/D (ABCC4 rs2274406 CT, mean (SD)): 0.03 (0.03) | Ratio 20(S)-PPD/CK AUClast/D (ABCC4 rs2274406 CT, mean (SD)): 3.81 (4.77) % | Ratio 20(S)-PPD/CK Cmax/D (ABCC4 rs2274406 CT, mean (SD)): 1.15 (1.88) % | 20(S)-PPD AUClast/D [1]: 0.78 (0.55) | 20(S)-PPD Cmax/D [1]: 0.03 (0.03) | Ratio 20(S)-PPD/CK AUClast/D [1]: 2.75 (2.87) % | Ratio 20(S)-PPD/CK Cmax/D [1]: 0.63 (0.46) % | 20(S)-PPD AUClast/D [2]: 0.97 (1.01) | 20(S)-PPD Cmax/D [2]: 0.03 (0.03) | Ratio 20(S)-PPD/CK AUClast/D [2]: 6.34 (9.72) % | Ratio 20(S)-PPD/CK Cmax/D [2]: 1.49 (1.93) % | 20(S)-PPD AUClast/D (ABCC4 rs2274407 CA, mean (SD)): 0.70 (0.61) | 20(S)-PPD Cmax/D (ABCC4 rs2274407 CA, mean (SD)): 0.03 (0.02) | Ratio 20(S)-PPD/CK AUClast/D (ABCC4 rs2274407 CA, mean (SD)): 3.96 (6.67) % | Ratio 20(S)-PPD/CK Cmax/D (ABCC4 rs2274407 CA, mean (SD)): 1.04 (1.40) % | 20(S)-PPD AUClast/D (ABCC4 rs2274407 CC, mean (SD)): 0.87 (0.83) | 20(S)-PPD Cmax/D (ABCC4 rs2274407 CC, mean (SD)): 0.03 (0.03) | Ratio 20(S)-PPD/CK AUClast/D (ABCC4 rs2274407 CC, mean (SD)): 4.39 (6.18) % | Ratio 20(S)-PPD/CK Cmax/D (ABCC4 rs2274407 CC, mean (SD)): 1.18 (1.84) % | 20(S)-PPD AUClast/D (ABCC4 rs4148546 AA, mean (SD)): 1.01 (0.97) | 20(S)-PPD Cmax/D (ABCC4 rs4148546 AA, mean (SD)): 0.03 (0.03) | Ratio 20(S)-PPD/CK AUClast/D (ABCC4 rs4148546 AA, mean (SD)): 6.66 (9.45) % | Ratio 20(S)-PPD/CK Cmax/D (ABCC4 rs4148546 AA, mean (SD)): 1.37 (1.86) % | 20(S)-PPD AUClast/D (ABCC4 rs4148546 GA, mean (SD)): 0.87 (0.75) | 20(S)-PPD Cmax/D (ABCC4 rs4148546 GA, mean (SD)): 0.03 (0.03) | Ratio 20(S)-PPD/CK AUClast/D (ABCC4 rs4148546 GA, mean (SD)): 4.17 (4.77) % | Ratio 20(S)-PPD/CK Cmax/D (ABCC4 rs4148546 GA, mean (SD)): 1.32 (1.94) % | 20(S)-PPD AUClast/D (ABCC4 rs4148546 GG, mean (SD)): 0.47 (0.46) | 20(S)-PPD Cmax/D (ABCC4 rs4148546 GG, mean (SD)): 0.02 (0.02) | Ratio 20(S)-PPD/CK AUClast/D (ABCC4 rs4148546 GG, mean (SD)): 1.34 (1.47) % | Ratio 20(S)-PPD/CK Cmax/D (ABCC4 rs4148546 GG, mean (SD)): 0.41 (0.46) % | 20(S)-PPD AUClast/D [3]: 0.78 (0.79) | 20(S)-PPD Cmax/D [3]: 0.03 (0.03) | Ratio 20(S)-PPD/CK AUClast/D [3]: 4.17 (5.11) % | Ratio 20(S)-PPD/CK Cmax/D [3]: 1.26 (1.98) % | 20(S)-PPD AUClast/D [4]: 2.05 (1.51) | 20(S)-PPD Cmax/D [4]: 0.06 (0.04) | Ratio 20(S)-PPD/CK AUClast/D [4]: 12.95 (15.83) % | Ratio 20(S)-PPD/CK Cmax/D [4]: 2.56 (3.02) % | 20(S)-PPD AUClast/D (ABCG2 rs2054576 GA, mean (SD)): 0.73 (0.53) | 20(S)-PPD Cmax/D (ABCG2 rs2054576 GA, mean (SD)): 0.03 (0.02) | Ratio 20(S)-PPD/CK AUClast/D (ABCG2 rs2054576 GA, mean (SD)): 3.30 (5.27) % | Ratio 20(S)-PPD/CK Cmax/D (ABCG2 rs2054576 GA, mean (SD)): 0.83 (1.11) % | 20(S)-PPD AUClast/D (ABCG2 rs2231142 GG, mean (SD)): 0.62 (0.53) | 20(S)-PPD Cmax/D (ABCG2 rs2231142 GG, mean (SD)): 0.02 (0.02) | Ratio 20(S)-PPD/CK AUClast/D (ABCG2 rs2231142 GG, mean (SD)): 2.95 (3.04) % | Ratio 20(S)-PPD/CK Cmax/D (ABCG2 rs2231142 GG, mean (SD)): 0.78 (0.71) % | 20(S)-PPD AUClast/D (ABCG2 rs2231142 GT, mean (SD)): 0.88 (0.83) | 20(S)-PPD Cmax/D (ABCG2 rs2231142 GT, mean (SD)): 0.03 (0.04) | Ratio 20(S)-PPD/CK AUClast/D (ABCG2 rs2231142 GT, mean (SD)): 4.13 (5.64) % | Ratio 20(S)-PPD/CK Cmax/D (ABCG2 rs2231142 GT, mean (SD)): 1.45 (2.39) % | 20(S)-PPD AUClast/D (ABCG2 rs2231142 TT, mean (SD)): 2.05 (1.51) | 20(S)-PPD Cmax/D (ABCG2 rs2231142 TT, mean (SD)): 0.06 (0.04) | Ratio 20(S)-PPD/CK AUClast/D (ABCG2 rs2231142 TT, mean (SD)): 12.95 (15.83) % | Ratio 20(S)-PPD/CK Cmax/D (ABCG2 rs2231142 TT, mean (SD)): 2.56 (3.02) % | 20(S)-PPD AUClast/D (ABCG2 rs2231148 AA, mean (SD)): 0.68 (0.31) | 20(S)-PPD Cmax/D (ABCG2 rs2231148 AA, mean (SD)): 0.03 (0.01) | Ratio 20(S)-PPD/CK AUClast/D (ABCG2 rs2231148 AA, mean (SD)): 3.01 (2.32) % | Ratio 20(S)-PPD/CK Cmax/D (ABCG2 rs2231148 AA, mean (SD)): 0.84 (0.60) % | 20(S)-PPD AUClast/D (ABCG2 rs2231148 AT, mean (SD)): 0.93 (0.97) | 20(S)-PPD Cmax/D (ABCG2 rs2231148 AT, mean (SD)): 0.03 (0.04) | Ratio 20(S)-PPD/CK AUClast/D (ABCG2 rs2231148 AT, mean (SD)): 4.06 (6.40) % | Ratio 20(S)-PPD/CK Cmax/D (ABCG2 rs2231148 AT, mean (SD)): 1.42 (2.72) % | 20(S)-PPD AUClast/D (ABCG2 rs2231148 TT, mean (SD)): 0.80 (0.80) | 20(S)-PPD Cmax/D (ABCG2 rs2231148 TT, mean (SD)): 0.03 (0.02) | Ratio 20(S)-PPD/CK AUClast/D (ABCG2 rs2231148 TT, mean (SD)): 4.75 (7.36) % | Ratio 20(S)-PPD/CK Cmax/D (ABCG2 rs2231148 TT, mean (SD)): 1.11 (1.45) % | 20(S)-PPD AUClast/D (ABCG2 rs2725248 AA, mean (SD)): 0.69 (0.78) | 20(S)-PPD Cmax/D (ABCG2 rs2725248 AA, mean (SD)): 0.02 (0.03) | Ratio 20(S)-PPD/CK AUClast/D (ABCG2 rs2725248 AA, mean (SD)): 3.94 (7.05) % | Ratio 20(S)-PPD/CK Cmax/D (ABCG2 rs2725248 AA, mean (SD)): 0.92 (1.40) % | 20(S)-PPD AUClast/D (ABCG2 rs2725248 CA, mean (SD)): 1.05 (0.79) | 20(S)-PPD Cmax/D (ABCG2 rs2725248 CA, mean (SD)): 0.04 (0.03) | Ratio 20(S)-PPD/CK AUClast/D (ABCG2 rs2725248 CA, mean (SD)): 4.84 (5.49) % | Ratio 20(S)-PPD/CK Cmax/D (ABCG2 rs2725248 CA, mean (SD)): 1.53 (2.29) % | 20(S)-PPD AUClast/D (ABCG2 rs2725248 CC, mean (SD)): 0.96 (1.03) | 20(S)-PPD Cmax/D (ABCG2 rs2725248 CC, mean (SD)): 0.03 (0.03) | Ratio 20(S)-PPD/CK AUClast/D (ABCG2 rs2725248 CC, mean (SD)): 3.24 (3.92) %
